ZTA DNA inh – ZTA (EBV) inhibition in EBNA-1 counter-screen; P03206; ZTA-DNA binding, fluorescence polarization; inhibition, % at 11 µM; 320,000 tested, 0.15% active; in the data active means inhibition above about 33%
Target sequence (P03206 whole entry, looked up): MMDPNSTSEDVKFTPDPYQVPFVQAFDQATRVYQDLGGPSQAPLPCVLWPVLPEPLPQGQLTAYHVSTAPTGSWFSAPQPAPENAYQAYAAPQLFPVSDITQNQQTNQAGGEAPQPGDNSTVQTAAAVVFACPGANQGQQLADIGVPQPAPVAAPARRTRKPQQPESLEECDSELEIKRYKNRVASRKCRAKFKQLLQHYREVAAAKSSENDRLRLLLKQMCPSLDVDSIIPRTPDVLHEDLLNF
PABP polyA inh – blocks human PABP binding to poly(A) RNA; P11940; fluorescence polarization; inhibition, % at 35 µM; 290,000 tested, 1% active; AID 2014;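 further: calls also rest on retests at 20 µM and on dose response follow-up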
PABP1 MLLE inh – blocks PAM2 peptide binding to the PABP1 MLLE domain. 360,000 tested, 0.36% active. GST-MLLE / FITC-PAM2 fluorescence polarization. inhibition, % at 20 µM. P11940. AID 588489; in the data active means inhibition above about 35%, passing the limit was not always enough;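 further: plate controls were DMSO wells with GST-MLLE for no effect and wells lacking GST-MLLE protein for full effect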
eIF4H FP inh – inhibitors of RNA binding by human eIF4H; Q15056; eIF4H fluorescence polarization binding assay; inhibition, % at 35 µM; 290,000 tested, 0.94% active; AID 2012;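 further: calls also rest on retests at 20 µM and on dose response follow-up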
EBNA-1 inhibitor – blocks EBNA-1 binding to DNA. EBNA-1 DNA binding, fluorescence polarization. inhibition, % at 14.8 µM. 300,000 tested, 0.34% active; in the data active means inhibition above about 28%
HCV NS3 hel inh – inhibitors of Hepatitis C virus NS3 helicase; NS3 helicase DNA unwinding, Cy5 molecular beacon fluorescence; 290,000 tested, 0.56% active; AID 1800; inhibition, % at 10.9 µM;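 active means inhibition above the mean of all tested compounds plus 3 SD, set per campaign, cut at about 35% in these data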;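 further: 0% = DMSO wells and 100% = thioflavine S control wells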
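Assay system – hepatitis C virus NS3 helicase domain fragment enzyme · Buffer or medium – MOPS pH 6.5, MgCl2, DTT, Tween20, BSA · Reagent – Cy5/quencher beacon DNA duplex and ATP to start · Compound – single 10.9 µM dose · Timing – 1 h at 25 °C · Technique – Cy5 beacon fluorescence read at start and 1 h · Measure – % inhibition of unwinding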
Active calls of the source: *; u = inconclusive; x = no result given; + = active, no number. A selection: hits, their analogues and other compounds. The true share with any hit is near 2.1%. Unless noted, how the calls were made is not given here.

SMILES	ZTA DNA inh	PABP polyA inh	PABP1 MLLE inh	eIF4H FP inh	EBNA-1 inhibitor	HCV NS3 hel inh
Cc1cc(C(=O)O)ccc1-c1ccc(/C=C2\SC(=O)N(CC(=O)Nc3ccc4c(c3)OCO4)C2=O)o1	x	u	-100	u	x	15
Cc1cc(C)c(S(=O)(=O)/N=C2/C=C(Sc3ncn[nH]3)C(=O)c3ccccc32)cc1C	32	11	45*	7	-12	18
CC(=O)c1ccc(NC(=S)NC(=O)/C=C/c2ccco2)cc1	4	28*	26	62*	-13	30
COc1cccc(C(=O)/C=C/Nc2cccc(O)c2)c1	-15	120	33	128	-8	5
CC(=O)N1CCc2cc(N=NC3=C(O)CCCC3=O)ccc21	29	1.4*	-66	54*	1	0
Cc1coc2c1C(=O)C(=O)c1c-2ccc2c1CCCC2(C)C	-11	51*	11	64*	8	32
C=CCN1C(=O)/C(=C2/C(=O)N(CC(=O)O)c3ccccc32)S/C1=N/c1nccs1	x	68*	x	105*	x	26
CC(C)CN1CCN(Cc2ccc(CN3CCCCC3)s2)CC1CCO (stereo not given)	-6	10*	0	63*	3	-5
Cc1ccc2nc(SCC(=O)Nc3cccc(S(=O)(=O)NC4=NCCCCC4)c3)[nH]c2c1	-4	2	-54	-12	-4	-3
CC1(C)CC(=O)C=C(c2ccccc2-c2ccc(S(C)(=O)=O)cc2)C1=O	x	x	-6	x	x	x
CCCN1CCN(C(=S)Nc2ccc(SC(F)F)cc2)CC1	3	-1	-87	-4	11	-16
CCOC(=O)/C(=C\c1ccc(C)cc1)NC(=O)c1ccccc1	-12	54*	5	78*	-4	-5
Cc1nnc(NC(=O)CSc2nnc(Cc3cccn3C)n2CCc2ccccc2)s1	9	8	-22	-8	2	17
COC(=O)C1CCN(CC(=O)Nc2ccc(OC)c(Cl)c2)CC1	1	0	-4	-2	-10	-7
CC(C)(C)NC(=O)C[C@H]1C[C@H](C(=O)N2CCOCC2)[C@@]2(CCC3CCCC3)c3[nH]c4ccc(Cl)cc4c3CCN2C1=O	x	x	0	x	x	x
Cc1nn(-c2cccc(Cl)c2)c2nc(-c3ccco3)cc(C(=O)O)c12	14	98*	21	80*	5	-3
CC1(C(=O)NCc2cccc3ccccc23)CCN1Cc1ccccc1OC(F)F (stereo not given)	x	x	2	x	x	x
O=S(=O)(c1cccs1)N1CN(Cc2ccccc2)c2nc3ccccc3nc21	-2	0	-17	11	4	-2
CC(=O)N1CCN(c2ccc(OC[C@H]3CO[C@](Cn4ccnc4)(c4ccc(Cl)cc4Cl)O3)cc2)CC1	-3	5	0	1	2	-16
CN1CCC2CC1c1cc(-c3ccc(C(F)(F)F)cc3)ccc12 (stereo not given)	x	x	-2	x	x	x
S=c1nc[nH]c2c1ncn2C1CCCO1 (stereo not given)	-5	-4	40*	2	-2	-1
CCCCC(=Nc1ccc(N)cc1)C1=C(O)C(C(=O)OC)C(C)(C)CC1=O (stereo not given)	-2	59*	8	42*	3	18
CCCCOC(=O)C1=C(C)N(C)C(=O)NC1c1cc2c(cc1Br)OCO2 (stereo not given)	x	x	-5	x	x	x
CCCCNC(=S)N(C)/N=C/c1ccc(OCc2ccc(C(=O)OC)cc2)c(OC)c1	-6	61*	-9	3	5	10
C/C=C/COC(=O)c1[nH]c2c(c1C)C(=O)CC(c1ccco1)C2 (stereo not given)	2	x	-9	x	4	30
SMILES	ZTA DNA inh	PABP polyA inh	PABP1 MLLE inh	eIF4H FP inh	EBNA-1 inhibitor	HCV NS3 hel inh
CCN(CC)CC(C)CNC(=O)C1(O)c2ccccc2NC(=O)N1c1ccc(Cl)c(Cl)c1 (stereo not given)	-4	-11	-3	6	4	3
Cc1cc(=O)c2cc3nc(-c4cccnc4)oc3c(Br)c2o1	1	78*	x	97*	5	-8
Cc1ccc(-n2c(-c3ccco3)nc3nc4ccccc4nc32)cc1F	4	-8	-34	72	13	2
COc1ccccc1NC(=O)CN1CC(=O)Nc2ccccc21	1	82*	-12	-9	-1	-5
Cc1c(/C=N/Nc2ccc(F)cc2)c(O)n(C)c(=O)c1C#N	-3	37*	4	81	-11	4
CC1CCN(c2ccccc2NC(=S)NC(=O)C(C)(C)C)CC1	-4	70	39*	-5	2	-1
Cc1sccc1/C=N/NC(=O)c1ccco1	2	0	-7	-8	2	3
COc1ccc(-c2csc(N(CCCN3CCOCC3)C(=O)CCl)n2)cc1	4	9	19	-12	4	-10
CCCn1nnc(NC(=S)NC(=O)/C=C/c2ccco2)n1	14	26*	21	80*	-5	21
O=C1c2c(O)ccc(O)c2C(=O)c2c(NCCNCCO)ccc(NCCNCCO)c21	+	x	22	x	110*	x
COc1ccc(CC(=O)OCn2nnc3ccccc3c2=O)cc1	4	-1	5	-3	2	9
O=C(/C=C/c1ccco1)c1ccc(NC(=O)C23CC4CC(CC(C4)C2)C3)cc1	19	+	-12	u	17	35
N#CC1=C(N)Oc2cc(N)ccc2C1c1ccc(F)cc1F (stereo not given)	-13	20*	-28	59	-10	-10
CCOc1ccc(C(Nc2cccnc2)c2cc(Cl)c3cccnc3c2O)cc1 (stereo not given)	-1	u	29	u	-4	23
CNC(=O)c1ccccc1F	0	10	2	-1	-2	0
O=[N+]([O-])c1cccc(C(=S)N2CCN(c3ccc(F)cc3)CC2)c1	8	6	76*	3	9	-10
O=C(NCc1ccccc1)c1cccc(COc2cc(Cl)ccc2Cl)c1	0	14	10	-6	-3	-2
CC(=O)OCCCCCCCCCCC[N+]1(C)CCCCC1	18	64*	-129	3	-7	-7
C=CCN1C(=O)/C(=C2/Sc3ccccc3N2CCCS(=O)(=O)O)SC1=S	27	36	41*	12	4	27
CCN(CC)C(=O)Cn1nc(-c2ccncc2)nc1SCC(=O)Nc1ccc(OC)cc1	4	0	4	3	-16	1
CCN1CCN(c2c(/C=C3\SC(=S)N(Cc4ccco4)C3=O)c(C)c(C#N)c(=O)n2C)CC1	5	53*	-93	u	7	-73
N#C/C(=C\c1cc(Cl)c(OCc2ccc(Cl)cc2)c(Cl)c1)C(N)=O	8	12	x	-4	-9	11
COC(=O)CSc1ncccc1-c1nc2ccccc2[nH]1	11	4	-8	0	-3	1
COc1ccc(NC(=O)/C(C#N)=C\c2ccc(Br)o2)cc1	0	49*	-9	80*	-9	20
Cc1cccc(C(=O)N[C@H](C(=O)OCc2cc(=O)n3c(n2)sc2ccccc23)C(C)C)c1	-8	+	-7	85*	-2	9

Compound activity: PubChem, several laboratories
